# In ChEMBL document CHEMBL4422613, “Amarisolide F, an Acylated Diterpenoid Glucoside and Related Terpenoids from Salvia amarissima” (J Nat Prod, 2019):
# What was measured:
# Homo sapiens [1] = species on record: Homo sapiens; assay: Inhibition of MDR protein in human MCF7/Vin cells cultured in absence of vinblastine assessed as reversal fold at 5 ug/ml after 72 hrs by sulforhodamine B assay; format: cell-based
# Homo sapiens [2] = species on record: Homo sapiens; assay: Inhibition of MDR protein in human MCF7/Vin cells cultured in presence of vinblastine assessed as reversal fold at 5 ug/ml after 72 hrs by sulforhodamine B assay; format: cell-based
# Homo sapiens [3] = species on record: Homo sapiens; assay: Inhibition of MDR protein in human MCF7/Vin cells cultured in presence of vinblastine assessed as reversal fold after 72 hrs by sulforhodamine B assay; format: cell-based
# Homo sapiens [4] = species on record: Homo sapiens; assay: Inhibition of MDR protein in human MCF7/Vin cells cultured in absence of vinblastine assessed as reversal fold after 72 hrs by sulforhodamine B assay; format: cell-based
# Homo sapiens [5] = species on record: Homo sapiens; assay: Inhibition of MDR protein in human MCF7/Vin cells cultured in presence of vinblastine assessed as reversal fold at 25 ug/ml after 72 hrs by sulforhodamine B assay; format: cell-based
# Homo sapiens [6] = species on record: Homo sapiens; assay: Inhibition of MDR protein in human MCF7/Vin cells cultured in absence of vinblastine assessed as reversal fold at 25 ug/ml after 72 hrs by sulforhodamine B assay; format: cell-based
# HCT-116 = assay: Cytotoxicity against human HCT116 cells after 72 hrs by sulforhodamine B assay; format: functional, cell-based; conditions: HCT-116, 72 h
# Homo sapiens [7] = species on record: Homo sapiens; assay: Inhibition of MDR protein in human MCF7/Vin cells cultured in absence of vinblastine assessed as reversal fold at 42.1 uM after 72 hrs by sulforhodamine B assay; format: cell-based
# In short: (§1)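 Sensitive MCF-7 and MDR MCF-7/Vin cells in RPMI 1640 with 10% FBS at 37 °C, 5% CO2. The Vin+ stock was kept in medium with […] vinblastine and the Vin− stock in vinblastine-free medium. Cells were exposed to vinblastine (0.7 nM–11 μM) with or without compound (42.1 μM) for 72 h.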
# HeLa = assay: Cytotoxicity against human HeLa cells after 72 hrs by sulforhodamine B assay; format: functional, cell-based
# Homo sapiens [8] = species on record: Homo sapiens; assay: Inhibition of MDR protein in human MCF7/Vin cells cultured in presence of vinblastine assessed as reversal fold at 42.1 uM after 72 hrs by sulforhodamine B assay; format: cell-based; in short: as §1
# MCF7 = assay: Cytotoxicity against human MCF7 cells after 72 hrs by sulforhodamine B assay; format: functional, cell-based; conditions: MCF7, 72 h
# In short: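 Cells kept in RPMI 1640 with 10% FBS at 37 °C, 5% CO2 in humidified air. Log-phase cells were treated in triplicate with compound at 0.4–42.1 μM for 72 h.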
# HCT-15 = assay: Cytotoxicity against human HCT15 cells after 72 hrs by sulforhodamine B assay; format: functional, cell-based; conditions: HCT-15, 72 h
# MDA-MB-231 = assay: Cytotoxicity against human MDA-MB-231 cells after 72 hrs by sulforhodamine B assay; format: functional, cell-based; conditions: MDA-MB-231, 72 h
compound,measurement,setting,value
COC(=O)[C@H]1[C@H]2C[C@@H]3c4[nH]c5cc(OC)ccc5c4CCN3C[C@H]2C[C@@H](OC(=O)c2cc(OC)c(OC)c(OC)c2)[C@@H]1OC,fold change (FC),Homo sapiens [1],5
same,fold change (FC),Homo sapiens [2],29.2
O=C1C=CC[C@]2(O)C(=O)OC[C@@]12CCc1ccc(-c2ccoc2)oc1=O,fold change (FC),Homo sapiens [3],5.8
same,fold change (FC),Homo sapiens [4],3.1
C[C@@H]1C(=O)CC2=C(/C=C\C=C\[C@@]13C[C@@H](O)c1ccoc1[C@H]3O)C(=O)OC2,fold change (FC),Homo sapiens [5],10700
same,fold change (FC),Homo sapiens [6],8440
CC(=O)O[C@H]1O[C@@H](c2ccoc2)C[C@]12[C@H](C)C(=O)C[C@@]13COC(=O)C1=CC=C[C@H]32,fold change (FC),Homo sapiens [3],2.6
same,fold change (FC),Homo sapiens [4],54
CC(=O)OC[C@H]1O[C@@H](OC(=O)[C@H]2CC[C@@]34COC(=O)[C@@]3(O)CC=C[C@@]4(O)[C@@]2(C)CC(=O)c2ccoc2)[C@H](O)[C@@H](O)[C@@H]1O,IC50,HCT-116,> 42 µM
same,fold change (FC),Homo sapiens [7],2.1
same,IC50,HeLa,> 42 µM
same,fold change (FC),Homo sapiens [8],12
same,IC50,MCF7,> 42 µM
same,IC50,HCT-15,> 42 µM
same,IC50,MDA-MB-231,> 42 µM
